To fix the notation:
B1: tRNA (parent)
chain: GUUCCGUUGGCGUAAUGGUAACGCGUCUCCCUCCUAAGGAGAAGACUGCGGGUUCGAGUCCCGUACGGAACG

Fewer inactive variants are shown than the library holds.

The variants in the data set derive from B1. The data set is described as follows: yeast fitness relative to wild type (ratio to wild type); higher = fitter; tRNA-Arg(CCU), competitive growth, 37 C, YPD. In short, it runs like this: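 A pool of Saccharomyces cerevisiae strains, each with a tRNA-Arg(CCU) gene variant at the native genomic locus, was competed in YPD at 37°C for 24 hours across six parallel replicates. The variants had been chemically synthesised at a 3% per-site mutation rate over 69 sites, and gene amplicons before and after competition were read by 100-nucleotide paired-end sequencing. Darwinian fitness relative to wild type rested on changes in genotype frequencies. Genotypes required ≥ 100 starting reads, and estimates < 0.5 were set to 0.5.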
For GUUCAGUUGGCGAAAUGGUAACGCGUCUCCCUCCUAAGGAGAAGACUGCGGGUUCGAGACCCGGACGGAACG [C5A U13A U59A U64G], the yeast fitness was at most 0.5.
On to GUUCCGUUGGCGUAAUGGUAACGCUUCUCCCUCCUAAGGAGAAGACUGCGGGUUCGAGCCCCGUACGGAACG [G25U U59C], for which the yeast fitness was determined as 0.657.
As for GUUCUGUUGGGGGAAUGGUAACCCGUCUCCCUCUUAAGGAGAAGACUGCGGGUUCGAGCCCCGUAUGGAACG [C5U C11G U13G G23C C34U U59C C66U], the yeast fitness was at most 0.5.
Next, GUUCCGUUGGCGUAAUGGUAACGCGUCUCCCUCCUACGGAGAAGACUGUGGGUUUGAGUCCCAUACCGAACG [A37C C49U C55U G63A G67C]: at most 0.5; GUUCCGUUGGCGUAAUGGUAACGCGUCUCCCUCCUGAGGAGAAGACUGCGGGUACGAGUCCUGUACGGAACG [A36G U54A C62U]: at most 0.5; GUUCCGUUGGCGUAAUGGUAACGCGUCUCCUUUCUAGGGAGAAGACUGCGGGUUCGAGACCCGGACGGAACG [C31U C33U A37G U59A U64G]: 0.525.
The same measure for GUUCCGUUGGCGUACUGGUAACGCGUCUCCCUCCUAAGGAGAAGACUGCCGGUUCGAGUCCCGUACGGAACG [A15C G50C]: 0.672; for GUUCCGUUGGCGUAGUGGUAACGUGUCUCCCUCCUAAGGAGAAGACUGCGGGUUCGAGUCCCGUACGGAACG [A15G C24U]: 1.01; for GCUCCGUUGGCGUAAUGGUACCGCGUCUCCCUCCUAAGGAGUAGACUGCGGGUACGAGUCCCGUACGGAACG [U2C A21C A42U U54A]: at most 0.5.
For GUUCCGUUGGUGUAAUGGUAUCGCGUCUCCCUCCUAAGGAGAAGACUGCGGGUUCGAGUCCCGUAUGGAACG [C11U A21U C66U], the yeast fitness was 0.816.
On to GUUCGGUUGGCGCAAUGGUAACGCGUCUCCAUCCUAAGGAGAGGACUGCCGGUUCGAGUCCCGUACGGAACG [C5G U13C C31A A43G G50C], for which the yeast fitness is at most 0.5.
Take GUUCCGUUGGCGUAAUGGUAACGCGUCUCCCUCCUAAGGAGAAGGCAGCGGGUUCGAGUCCCGUACGGAACG [A45G U47A]: the yeast fitness was found to be 0.91.
Regarding GUUCCCUCGGUGUAAUGGUAACGCGUCUCCCUCCUAAGCAGAAGACUGCGGGUUAGAGUCCCGUACGGAACG [G6C U8C C11U G39C C55A], the yeast fitness is at most 0.5.
On to GUUCCGUUGGAGUAAUGGUAACGCGUCUCCCCCCUAAGGAGAAGACUGCGGGUUCGAGUCCCGUACGGAACG [C11A U32C], for which the yeast fitness is 0.739.
Next, GUUCCGUUGGCGUAAUGGUAACGCCUCUCCCUCCUAAGGAGAAGACUGCGGGUUGGAGUCCCGUACGGAACG [G25C C55G]: at most 0.5; GUCCAGUUGGGGUAAUGGUUACGCCUCUCCCUCCUAAGGAGAAGACUGCGGGUUCAAAUCCCGUACCGAACG [U3C C5A C11G A20U G25C G56A G58A G67C]: at most 0.5.
The same measure for GAUCCCCUGGCGUAAUGGUAACGCGUCUCACUCCUAAGGAGAAAACUGCGGGUUCGAGUCCCGUAAGGAACG [U2A G6C U7C C30A G44A C66A]: 0.576.
Consider GUUCCGUUGGCGUAAUGGUAACGUGUCUCCCGCCUAAGGAGAAGACUGCGGGUUCGAGUCCCGUACGGCUCG [C24U U32G A69C A70U], for which the yeast fitness is at most 0.5.
The same measure for GUUCCGUUGGCGUAAUGGUAACGCGUCUCCCUUCUAAGGAGAAGACUGCGGGUUCGAGUCCCGUACAGAACG [C33U G67A]: 0.776.
Next, GUUCCGUUGGCGUAAUGGUAACGCAUCUCCCUCCUAAGGAGAAGUCUGCGGGUUCGAGUCCCGUACGGUACG [G25A A45U A69U]: 0.806; GUUCCGUUGGCGUAAUGGUAACGGGUCUCCCUCCUAAGGAGAAGACUGCGGGUUCGAGUACCGAACGGAACG [C24G C60A U64A]: 0.607; GUUCCGUUGGCGUAAUGGUUCCGCGUCUCCAUCCUAAGGAGAAGACUGCGGGUUCGAGUCCCGUACGGAACG [A20U A21C C31A]: at most 0.5.
Next, GUUCCGUUGGCGCAAUGGUAACGCGUCUCCCUCCUAAGGUGAAGACUGCGGGUUCGAGUCCCGUACGGAACG [U13C A40U]: 1.03; GUCCCGUUGGCGUAAUGGUAACGCGUCUCCUUCCUAAGGAGAAGACUGCGGGUUCGAGUCCCGUACGGAACG [U3C C31U]: 0.891; GUUCCGUUGGCGUAAUGGUAACGCGUCUCUUUCCUAAGGAGAAGCCUGUGGGGUCGAGUCCCGUACGGAACG [C30U C31U A45C C49U U53G]: at most 0.5.
With GUUCCGUUGGCGUACUGGUAACGGGUCUCCCUCCUAAGGAGAAGACUGCGGGUUCGAGUCCCGUACGGAACG [A15C C24G], the yeast fitness turned out to be 0.557.
With GUUCCGUUGGCGCAAUGGUAACGCGUCUCCCUCCUCAGGAGAAGACUGCGGGUUCGAGUCCCGUACGGAACG [U13C A36C], the yeast fitness is 0.643.
Next, GUUCCGUUGGCAUAUUGGUAAAGCGACUCCCUCCUAAGGAGAAGACUGCGGGUUCGAAUCCCGUACGGAACG [G12A A15U C22A U26A G58A]: 0.629; GUUCAGUUGGCGUAAUGGUACCGCGUCUCGCUCCUAAGGAGAAGACUGCGGGUUGGAGUCCCGUACGGAGCG [C5A A21C C30G C55G A70G]: at most 0.5; GUUCCGUUGGCGUAAUGGUAACGCGUCUCCCUCCUACGGAGAAGACUGCGGGUUCGAGUCCCGUACGGAACG [A37C]: 0.913.
For GUUCCGUUGGUGUAAUGGUAACGCGUCUACCUCCUAAGGAGAAGACUGCGGGUUCGUGUCCUGUACGGAACG [C11U C29A A57U C62U], the yeast fitness was at most 0.5.
Next, GUUCAGUUGGCGUAAUGGUAACGCGUCUCCGUCCUAGGGAGAAGACUGCGGGUUCGAGACCCGUACGGACCG [C5A C31G A37G U59A A70C]: at most 0.5; GUUCCGUUGGCGUAAUGCUAACGCGUCUCCCUGCUAAGGGGAAGACUGCGGGUUCGAGUCUCGUACGGAACG [G18C C33G A40G C61U]: at most 0.5; GUUCCGUUGGCGUAAUGGUUACACGUCUCCCUCCUAAGGAGAAGACUGCGGGUUCAAGUCCCGUACGGCACG [A20U G23A G56A A69C]: at most 0.5.
Next, GUUCCGUUGGCGUAAUGGUAACGCGUCUCCGUCCUAAGGAGAAGACUGCGGGUUCGCGUCUCGUACGGAACG [C31G A57C C61U]: at most 0.5; GUUCCGUUGGCGUAAUGGUAACGCGUCUCCCUGCUAAGGAGAAGACUGCGGGUUCGAGUCCCGUACAGCACG [C33G G67A A69C]: at most 0.5.
The same measure for GUCCCGUUGGCGUAAUGGUAAGGCGUCUCCUUCCUAAGGAGAAGACUGCGGGCUCGAGUCCCGUACGGAACG [U3C C22G C31U U53C]: at most 0.5; for GUUCCGUUGGCGUAAUGGUAACGCGUCUCCCUCCUAAGGAGACGAAUCCGGGUUCGAGUCCCGUACGGAACG [A43C C46A G48C]: 0.851.

Source of the values: the RNAGym collection of RNA variant scans (doi:10.1126/science.aae0568).
